Results: ChEMBL document CHEMBL4715748, “Synthesis and biological investigation of new equatorial (β) stereoisomers of 3-aminotropane arylamides with atypical antipsychotic profile” (Bioorg Med Chem, 2016)

How the values were obtained:
D(2) dopamine receptor = D(2) dopamine receptor (Rattus norvegicus, UniProt P61169); assay: Displacement of [3H] Spiperone from rat striatum dopamine D2 receptor measured after 30 mins by liquid scintillation counter method
Summary of the method: (§1)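 Competition binding in rat brain tissue membranes against D2, 5-HT1A and 5-HT2A sites; Ki reported as mean ± S.E.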

[1] = target: T1, 5-hydroxytryptamine receptor 1A (Rattus norvegicus, UniProt P19327); assay: Displacement of [3H]-8-OH-DPAT from rat cerebral cortex 5HT1A receptor measured after 15 mins by liquid scintillation counter method
T1 sequence (P19327 whole entry): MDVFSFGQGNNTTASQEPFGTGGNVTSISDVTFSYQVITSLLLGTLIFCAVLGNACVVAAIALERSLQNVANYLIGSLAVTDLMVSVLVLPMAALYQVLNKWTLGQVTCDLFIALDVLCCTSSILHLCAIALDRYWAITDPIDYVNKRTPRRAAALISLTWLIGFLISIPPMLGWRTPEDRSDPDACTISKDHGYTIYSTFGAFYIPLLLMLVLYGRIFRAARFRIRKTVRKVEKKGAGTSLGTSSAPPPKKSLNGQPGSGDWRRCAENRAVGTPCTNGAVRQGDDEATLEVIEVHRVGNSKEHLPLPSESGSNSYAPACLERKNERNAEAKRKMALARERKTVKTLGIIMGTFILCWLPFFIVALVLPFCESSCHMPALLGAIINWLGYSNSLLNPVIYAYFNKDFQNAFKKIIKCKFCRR

[2] = target: 5-hydroxytryptamine receptor 2A (Rattus norvegicus, UniProt P14842); assay: Displacement of [3H]-ketanserin from rat cerebral cortex 5HT2A receptor measured after 20 mins by liquid scintillation counter method; summary of the method: as §1
Chain of 5-hydroxytryptamine receptor 2A (P14842 whole entry): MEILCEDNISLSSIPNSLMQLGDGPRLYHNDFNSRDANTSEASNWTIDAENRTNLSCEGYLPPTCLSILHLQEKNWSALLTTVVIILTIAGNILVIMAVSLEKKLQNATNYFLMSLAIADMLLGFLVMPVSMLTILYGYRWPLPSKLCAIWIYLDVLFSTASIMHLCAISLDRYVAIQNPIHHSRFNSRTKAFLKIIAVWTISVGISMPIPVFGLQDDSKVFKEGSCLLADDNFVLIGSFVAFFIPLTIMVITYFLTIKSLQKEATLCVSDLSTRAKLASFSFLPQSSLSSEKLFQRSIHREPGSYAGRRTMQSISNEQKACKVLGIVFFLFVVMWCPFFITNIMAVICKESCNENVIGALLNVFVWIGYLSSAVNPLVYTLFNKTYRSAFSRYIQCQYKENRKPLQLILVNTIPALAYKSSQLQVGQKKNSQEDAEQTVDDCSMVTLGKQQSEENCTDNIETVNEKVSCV

Chain of D(2) dopamine receptor (P61169 whole entry): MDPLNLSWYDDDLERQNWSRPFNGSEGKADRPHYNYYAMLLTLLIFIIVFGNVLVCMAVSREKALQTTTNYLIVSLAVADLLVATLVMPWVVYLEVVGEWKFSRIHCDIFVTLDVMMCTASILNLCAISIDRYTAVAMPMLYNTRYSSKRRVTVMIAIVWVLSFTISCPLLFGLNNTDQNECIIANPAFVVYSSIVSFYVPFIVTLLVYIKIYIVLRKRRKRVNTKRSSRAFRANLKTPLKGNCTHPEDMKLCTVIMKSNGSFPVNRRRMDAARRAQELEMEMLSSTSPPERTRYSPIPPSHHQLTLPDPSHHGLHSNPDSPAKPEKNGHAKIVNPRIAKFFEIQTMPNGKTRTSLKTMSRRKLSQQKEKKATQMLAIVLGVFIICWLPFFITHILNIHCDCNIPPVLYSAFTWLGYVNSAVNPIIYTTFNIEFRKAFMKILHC

Structure (SMILES) | Ki (D(2) dopamine receptor) [nM] | Ki [1] [nM] | Ki [2] [nM]
COc1ccc(CN2C3CCC2CC(NC(=O)c2ccc4ccccc4c2)C3)cc1 (configuration not stated) | 0.6 | 2600 | 920
O=C(NC1CC2CCC(C1)N2Cc1ccccc1C(F)(F)F)c1ccc2ccccc2c1 (configuration not stated) | 537 | 476 | 102
O=C(NC1CC2CCC(C1)N2Cc1ccccc1)c1ccc2ccccc2n1 (configuration not stated) | 589 | 62.7 | 502
Cc1ccccc1CN1C2CCC1CC(NC(=O)c1ccc3ccccc3c1)C2 (configuration not stated) | 118 | 193 | 1290
O=C(NC1CC2CCC(C1)N2Cc1ccncc1)c1ccc2ccccc2c1 (configuration not stated) | 2700 | 2300 | 1120
O=C(NC1CC2CCC(C1)N2Cc1cccnc1)c1ccc2ccccc2c1 (configuration not stated) | 2400 | 485 | 484
O=C(NC1CC2CCC(C1)N2Cc1ccc(Br)cc1)c1ccc2ccccc2c1 (configuration not stated) | 4.5 | 230 | 326
O=C(NC1CC2CCC(C1)N2Cc1cccc(C(F)(F)F)c1)c1ccc2ccccc2c1 (configuration not stated) | 217 | 130 | 209
O=C(NC1CC2CCC(C1)N2Cc1ccccc1F)c1ccc2ccccc2c1 (configuration not stated) | 715 | 365 | 106
